Values after ≈ are worked out from the molar mass of the structure shown.
Tests used:
Format in all cases: functional
Helicobacter pylori [1] = assay: Anti-bacterial activity against Helicobacter pylori Clinical isolate F1 measured after 72 hrs incubation by modified broth dilution method
Helicobacter pylori [2] = assay: Anti-bacterial activity against Helicobacter pylori Clinical isolate F4 measured after 72 hrs incubation by modified broth dilution method
Helicobacter pylori [3] = assay: Bactericidal against Helicobacter pylori measured after 72 hrs of incubation under microaerophilic conditions by modified broth dilution method; details: for MBC: Helicobacter pylori, read-out: MBC99.9
Procedure, shortened: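 Wells with no visible growth in the MIC assay spotted (10 μL) onto Skirrow agar. Plates incubated 72 h at 37 °C, microaerophilic, 100% humidity. Triplicate, on at least three different days.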

Helicobacter pylori [4] = assay: Bactericidal activity against Helicobacter pylori Clinical isolate F1 measured after 72 hrs of incubation under microaerophilic conditions by modified broth dilution method; details: read-out: MBC99.9
Procedure, shortened: (§1)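 H. pylori (NCTC 11637, F1, 23, F4). Wells with no visible growth in the MIC assay spotted (10 μL) onto Skirrow agar. Plates incubated 72 h at 37 °C, microaerophilic, 100% humidity. MBC = concentration killing 99.9% of the initial inoculum. Triplicate, on at least three different days.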

Helicobacter pylori [5] = assay: Bactericidal activity against Helicobacter pylori NCTC 11637 measured after 72 hrs of incubation under microaerophilic conditions by modified broth dilution method; details: read-out: MBC99.9; procedure, shortened: as §1
Helicobacter pylori [6] = assay: Anti-bacterial activity against Helicobacter pylori Clinical isolate 23 measured after 72 hrs incubation by modified broth dilution method
Helicobacter pylori [7] = assay: Bactericidal activity against Helicobacter pylori Clinical isolate 23 measured after 72 hrs of incubation under microaerophilic conditions by modified broth dilution method; details: read-out: MBC99.9; procedure, shortened: as §1
Helicobacter pylori [8] = assay: Bactericidal against Helicobacter pylori Clinical isolate F4 measured after 72 hrs of incubation under microaerophilic conditions by modified broth dilution method; details: read-out: MBC99.9; procedure, shortened: as §1
Helicobacter pylori [9] = assay: Anti-bacterial activity against Helicobacter pylori NCTC 11637 measured after 72 hrs incubation by modified broth dilution method
Helicobacter pylori [10] = assay: Anti-bacterial activity against Helicobacter pylori measured after 72 hrs incubation by modified broth dilution method

C=CCc1ccc(O)c(OC)c1 [EUGENOL]
MIC (Helicobacter pylori [1]): 64 µg/mL (≈ 390 µM) | MIC (Helicobacter pylori [2]): 64 µg/mL (≈ 390 µM) | MBC90 (Helicobacter pylori [3]): 64 µg/mL (≈ 390 µM) | MBC (Helicobacter pylori [4]): 128 µg/mL (≈ 780 µM) | MBC (Helicobacter pylori [5]): 64 µg/mL (≈ 390 µM) | MIC (Helicobacter pylori [6]): 64 µg/mL (≈ 390 µM) | MBC (Helicobacter pylori [7]): 64 µg/mL (≈ 390 µM) | MBC (Helicobacter pylori [8]): 64 µg/mL (≈ 390 µM) | MIC (Helicobacter pylori [9]): 32 µg/mL (≈ 195 µM) | MIC50 (Helicobacter pylori [10]): 64 µg/mL (≈ 390 µM) | MIC90 (Helicobacter pylori [10]): 64 µg/mL (≈ 390 µM)

C/C=C/c1ccc(O)c(OC)c1
MIC (Helicobacter pylori [1]): 32 µg/mL (≈ 195 µM) | MIC (Helicobacter pylori [2]): 32 µg/mL (≈ 195 µM) | MBC (Helicobacter pylori [3]): 32 µg/mL (≈ 195 µM) | MBC (Helicobacter pylori [4]): 32 µg/mL (≈ 195 µM) | MBC (Helicobacter pylori [5]): 32 µg/mL (≈ 195 µM) | MIC (Helicobacter pylori [6]): 32 µg/mL (≈ 195 µM) | MBC (Helicobacter pylori [7]): 32 µg/mL (≈ 195 µM) | MBC (Helicobacter pylori [8]): 32 µg/mL (≈ 195 µM) | MIC (Helicobacter pylori [9]): 32 µg/mL (≈ 195 µM) | MIC50 (Helicobacter pylori [10]): 32 µg/mL (≈ 195 µM) | MIC90 (Helicobacter pylori [10]): 32 µg/mL (≈ 195 µM)

CC(=O)Oc1cc(C)c(/N=N/c2ccc([N+](=O)[O-])cc2)cc1C(C)C
MIC (Helicobacter pylori [1]): 128 µg/mL (≈ 375 µM) | MIC (Helicobacter pylori [2]): > 128 µg/mL | MBC90 (Helicobacter pylori [3]): >128 µg/mL | MBC (Helicobacter pylori [4]): 128 µg/mL (≈ 375 µM) | MBC (Helicobacter pylori [5]): > 128 µg/mL | MIC (Helicobacter pylori [6]): 128 µg/mL (≈ 375 µM) | MBC (Helicobacter pylori [7]): 128 µg/mL (≈ 375 µM) | MBC (Helicobacter pylori [8]): > 128 µg/mL | MIC (Helicobacter pylori [9]): > 128 µg/mL | MIC50 (Helicobacter pylori [10]): 128 µg/mL (≈ 375 µM) | MIC90 (Helicobacter pylori [10]): > 128 µg/mL

COc1ccc(/N=N/c2cc(C(C)C)c(OC(C)=O)cc2C)cc1
MIC (Helicobacter pylori [1]): 128 µg/mL (≈ 392 µM) | MIC (Helicobacter pylori [2]): 64 µg/mL (≈ 196 µM) | MBC90 (Helicobacter pylori [3]): 128 µg/mL (≈ 392 µM) | MBC (Helicobacter pylori [4]): 128 µg/mL (≈ 392 µM) | MBC (Helicobacter pylori [5]): 128 µg/mL (≈ 392 µM) | MIC (Helicobacter pylori [6]): 64 µg/mL (≈ 196 µM) | MBC (Helicobacter pylori [7]): 64 µg/mL (≈ 196 µM) | MBC (Helicobacter pylori [8]): 128 µg/mL (≈ 392 µM) | MIC (Helicobacter pylori [9]): 128 µg/mL (≈ 392 µM) | MIC50 (Helicobacter pylori [10]): 64 µg/mL (≈ 196 µM) | MIC90 (Helicobacter pylori [10]): 128 µg/mL (≈ 392 µM)

C=CCc1cc(/N=N/c2cccc(OC)c2)c(O)c(OC)c1
MIC (Helicobacter pylori [1]): > 128 µg/mL | MIC (Helicobacter pylori [2]): > 128 µg/mL | MBC90 (Helicobacter pylori [3]): >128 µg/mL | MBC (Helicobacter pylori [4]): > 128 µg/mL | MBC (Helicobacter pylori [5]): > 128 µg/mL | MIC (Helicobacter pylori [6]): > 128 µg/mL | MBC (Helicobacter pylori [7]): > 128 µg/mL | MBC (Helicobacter pylori [8]): > 128 µg/mL | MIC (Helicobacter pylori [9]): > 128 µg/mL | MIC50 (Helicobacter pylori [10]): > 128 µg/mL | MIC90 (Helicobacter pylori [10]): > 128 µg/mL

COc1cc(C=O)ccc1O [VANILLIN]
MIC (Helicobacter pylori [1]): > 128 µg/mL | MIC (Helicobacter pylori [2]): 128 µg/mL (≈ 841 µM) | MBC (Helicobacter pylori [3]): > 128 µg/mL | MBC (Helicobacter pylori [4]): > 128 µg/mL | MBC (Helicobacter pylori [5]): > 128 µg/mL | MIC (Helicobacter pylori [6]): > 128 µg/mL | MBC (Helicobacter pylori [7]): > 128 µg/mL | MBC (Helicobacter pylori [8]): 128 µg/mL (≈ 841 µM) | MIC (Helicobacter pylori [9]): > 128 µg/mL | MIC50 (Helicobacter pylori [10]): > 128 µg/mL | MIC90 (Helicobacter pylori [10]): > 128 µg/mL

COc1cc(C=O)cc(/N=N/c2cccc([N+](=O)[O-])c2)c1O
MIC (Helicobacter pylori [1]): 16 µg/mL (≈ 53.1 µM) | MIC (Helicobacter pylori [2]): 8 µg/mL (≈ 26.6 µM) | MBC90 (Helicobacter pylori [3]): 16 µg/mL (≈ 53.1 µM) | MBC (Helicobacter pylori [4]): 16 µg/mL (≈ 53.1 µM) | MBC (Helicobacter pylori [5]): 8 µg/mL (≈ 26.6 µM) | MIC (Helicobacter pylori [6]): 8 µg/mL (≈ 26.6 µM) | MBC (Helicobacter pylori [7]): 8 µg/mL (≈ 26.6 µM) | MBC (Helicobacter pylori [8]): 16 µg/mL (≈ 53.1 µM) | MIC (Helicobacter pylori [9]): 8 µg/mL (≈ 26.6 µM) | MIC50 (Helicobacter pylori [10]): 8 µg/mL (≈ 26.6 µM) | MIC90 (Helicobacter pylori [10]): 16 µg/mL (≈ 53.1 µM)

C=CCc1cc(/N=N/c2ccc3c(c2)OCO3)c(O)c(OC)c1
MIC (Helicobacter pylori [1]): > 128 µg/mL | MIC (Helicobacter pylori [2]): > 128 µg/mL | MBC90 (Helicobacter pylori [3]): >128 µg/mL | MBC (Helicobacter pylori [4]): > 128 µg/mL | MBC (Helicobacter pylori [5]): 128 µg/mL (≈ 410 µM) | MIC (Helicobacter pylori [6]): > 128 µg/mL | MBC (Helicobacter pylori [7]): > 128 µg/mL | MBC (Helicobacter pylori [8]): > 128 µg/mL | MIC (Helicobacter pylori [9]): 128 µg/mL (≈ 410 µM) | MIC50 (Helicobacter pylori [10]): > 128 µg/mL | MIC90 (Helicobacter pylori [10]): > 128 µg/mL

Cc1ccc(C(C)C)cc1O [CARVACROL]
MIC (Helicobacter pylori [1]): 64 µg/mL (≈ 426 µM) | MIC (Helicobacter pylori [2]): 64 µg/mL (≈ 426 µM) | MBC (Helicobacter pylori [3]): 64 µg/mL (≈ 426 µM) | MBC (Helicobacter pylori [4]): 64 µg/mL (≈ 426 µM) | MBC (Helicobacter pylori [5]): 64 µg/mL (≈ 426 µM) | MIC (Helicobacter pylori [6]): 64 µg/mL (≈ 426 µM) | MBC (Helicobacter pylori [7]): 64 µg/mL (≈ 426 µM) | MBC (Helicobacter pylori [8]): 64 µg/mL (≈ 426 µM) | MIC (Helicobacter pylori [9]): 64 µg/mL (≈ 426 µM) | MIC50 (Helicobacter pylori [10]): 64 µg/mL (≈ 426 µM) | MIC90 (Helicobacter pylori [10]): 64 µg/mL (≈ 426 µM)

Cc1ccc(C(C)C)c(O)c1 [THYMOL]
MIC (Helicobacter pylori [1]): 64 µg/mL (≈ 426 µM) | MIC (Helicobacter pylori [2]): 64 µg/mL (≈ 426 µM) | MBC (Helicobacter pylori [3]): 128 µg/mL (≈ 852 µM) | MBC (Helicobacter pylori [4]): 64 µg/mL (≈ 426 µM) | MBC (Helicobacter pylori [5]): 128 µg/mL (≈ 852 µM) | MIC (Helicobacter pylori [6]): 128 µg/mL (≈ 852 µM) | MBC (Helicobacter pylori [7]): 128 µg/mL (≈ 852 µM) | MBC (Helicobacter pylori [8]): 64 µg/mL (≈ 426 µM) | MIC (Helicobacter pylori [9]): 128 µg/mL (≈ 852 µM) | MIC50 (Helicobacter pylori [10]): 64 µg/mL (≈ 426 µM) | MIC90 (Helicobacter pylori [10]): 128 µg/mL (≈ 852 µM)

Cc1cc(O)c(C(C)C)cc1C1(c2cc(C(C)C)c(O)cc2C)OS(=O)(=O)c2ccccc21
MIC (Helicobacter pylori [1]): 128 µg/mL (≈ 274 µM) | MIC (Helicobacter pylori [2]): > 128 µg/mL | MBC90 (Helicobacter pylori [3]): >128 µg/mL | MBC (Helicobacter pylori [4]): 128 µg/mL (≈ 274 µM) | MBC (Helicobacter pylori [5]): > 128 µg/mL | MIC (Helicobacter pylori [6]): 128 µg/mL (≈ 274 µM) | MBC (Helicobacter pylori [7]): > 128 µg/mL | MBC (Helicobacter pylori [8]): > 128 µg/mL | MIC (Helicobacter pylori [9]): > 128 µg/mL | MIC50 (Helicobacter pylori [10]): > 128 µg/mL | MIC90 (Helicobacter pylori [10]): > 128 µg/mL
